Activity calls are given as the source filed them. No cut-off for these calls is given here.
Assays:
[1] = test system: HUVEC; test: Anti-angiogenic activity against HUVEC cells assessed as inhibition of tubular structure formation at 10 uM […] by Matrigel based phase contrast microscopic analysis; type: functional, cell-based; conditions: Homo sapiens
[2] = target: T1, RAC-alpha serine/threonine-protein kinase (Homo sapiens, UniProt P31749); conditions: dose 200.0 nM, time 40.0 min
[3] = target: T2, Aminopeptidase N (Sus scrofa, UniProt P15145); test: Inhibition of APN in pig kidney microsomes assessed as reduction in p-nitroanilide release using L-leu-p-nitroanilide as substrate incubated for 30 mins by UV absorption based analysis
T2 sequence (P15145 whole entry): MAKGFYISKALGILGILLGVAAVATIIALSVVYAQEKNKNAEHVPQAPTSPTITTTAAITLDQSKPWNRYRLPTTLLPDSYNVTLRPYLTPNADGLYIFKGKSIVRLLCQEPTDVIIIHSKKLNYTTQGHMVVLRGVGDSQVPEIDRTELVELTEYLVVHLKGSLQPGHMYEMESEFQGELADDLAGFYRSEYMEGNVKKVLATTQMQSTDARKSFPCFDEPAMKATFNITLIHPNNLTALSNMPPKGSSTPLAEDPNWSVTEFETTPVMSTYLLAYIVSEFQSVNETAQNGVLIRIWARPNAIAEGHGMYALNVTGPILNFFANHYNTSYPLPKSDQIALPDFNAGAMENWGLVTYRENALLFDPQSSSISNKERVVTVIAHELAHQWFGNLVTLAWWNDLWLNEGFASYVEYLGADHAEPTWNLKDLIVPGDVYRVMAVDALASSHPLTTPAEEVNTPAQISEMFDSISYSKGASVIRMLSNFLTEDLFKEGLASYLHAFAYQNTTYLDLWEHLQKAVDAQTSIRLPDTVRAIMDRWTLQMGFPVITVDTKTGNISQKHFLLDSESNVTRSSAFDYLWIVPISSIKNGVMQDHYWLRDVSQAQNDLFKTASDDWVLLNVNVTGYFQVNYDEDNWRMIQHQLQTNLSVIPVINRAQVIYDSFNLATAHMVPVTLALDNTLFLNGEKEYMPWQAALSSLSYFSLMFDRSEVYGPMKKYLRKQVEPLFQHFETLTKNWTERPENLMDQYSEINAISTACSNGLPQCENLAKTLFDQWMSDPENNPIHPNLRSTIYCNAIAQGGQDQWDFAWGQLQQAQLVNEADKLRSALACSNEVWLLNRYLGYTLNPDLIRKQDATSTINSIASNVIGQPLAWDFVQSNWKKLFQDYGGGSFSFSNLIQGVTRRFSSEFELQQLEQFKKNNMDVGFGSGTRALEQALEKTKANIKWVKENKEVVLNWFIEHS

[4] = test system: AGS; test: Antiproliferative activity against human AGS cells assessed as reduction in cell viability incubated for 72 hrs by MTT assay; type: functional, cell-based
[5] = test system: NCI-H1975; test: Antiproliferative activity against human NCI-H1975 cells assessed as reduction in cell viability incubated for 72 hrs by MTT assay; type: functional, cell-based; conditions: NCI-H1975, 72 h
[6] = test system: MCF7; test: Antiproliferative activity against human MCF7 cells assessed as reduction in cell viability incubated for 72 hrs by MTT assay; type: functional, cell-based; conditions: MCF7, 72 h
[7] = target: T1, RAC-alpha serine/threonine-protein kinase; test: Inhibition of AKT1 (unknown origin) incubated for 40 mins in presence of ATP by Kinase-Glo reagent based luminescence analysis
[8] = target: T3, Aminopeptidase N (Sus scrofa) (UniProt P15145); test: Potency index, ratio of bestatin IC50 to test compound IC50 for inhibition of APN in pig kidney microsomes assessed as reduction in p-nitroanilide release using L-leu-p-nitroanilide as substrate incubated for 30 mins by UV absorption based analysis
T3 sequence (whole entry): T2 sequence (P15145 whole entry)

[9] = target: T4, Serine/threonine-protein kinase AKT (Homo sapiens) (UniProt P31751+Q9Y243+P31749); test: Inhibition of AKT in human AGS cells assessed as inhibition of GSK3beta phosphorylation incubated for up to 6 hrs by immunoblot analysis; type: cell-based; conditions: dose 2-10 µM, time hrs <=6
T4 sequence (P31749 whole entry, looked up): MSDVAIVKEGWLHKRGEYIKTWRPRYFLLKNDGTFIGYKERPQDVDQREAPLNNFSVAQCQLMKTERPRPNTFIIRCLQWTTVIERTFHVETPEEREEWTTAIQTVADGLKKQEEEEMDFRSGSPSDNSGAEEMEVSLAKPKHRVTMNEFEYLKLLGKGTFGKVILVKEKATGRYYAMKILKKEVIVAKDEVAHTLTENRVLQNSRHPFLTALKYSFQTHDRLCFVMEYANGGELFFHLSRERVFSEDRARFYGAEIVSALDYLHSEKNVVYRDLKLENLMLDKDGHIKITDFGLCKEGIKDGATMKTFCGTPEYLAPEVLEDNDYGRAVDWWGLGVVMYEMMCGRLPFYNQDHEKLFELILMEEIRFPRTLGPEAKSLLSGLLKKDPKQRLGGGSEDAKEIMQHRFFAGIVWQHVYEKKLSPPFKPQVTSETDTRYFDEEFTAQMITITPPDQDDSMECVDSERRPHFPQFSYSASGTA
T4 sequence (P31751 whole entry, looked up): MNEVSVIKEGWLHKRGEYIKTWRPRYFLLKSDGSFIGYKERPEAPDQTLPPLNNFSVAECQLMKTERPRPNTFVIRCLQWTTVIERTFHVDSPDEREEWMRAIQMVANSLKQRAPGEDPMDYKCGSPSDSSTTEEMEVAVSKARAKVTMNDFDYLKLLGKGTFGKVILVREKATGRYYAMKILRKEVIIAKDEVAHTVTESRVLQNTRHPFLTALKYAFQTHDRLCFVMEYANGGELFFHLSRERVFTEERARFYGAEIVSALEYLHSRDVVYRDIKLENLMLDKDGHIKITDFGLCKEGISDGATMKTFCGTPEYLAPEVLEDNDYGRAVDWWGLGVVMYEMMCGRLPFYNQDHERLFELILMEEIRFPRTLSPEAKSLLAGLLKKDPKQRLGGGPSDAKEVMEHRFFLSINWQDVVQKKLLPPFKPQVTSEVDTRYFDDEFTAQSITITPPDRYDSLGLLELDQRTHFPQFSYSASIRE
T4 sequence (Q9Y243 whole entry, looked up): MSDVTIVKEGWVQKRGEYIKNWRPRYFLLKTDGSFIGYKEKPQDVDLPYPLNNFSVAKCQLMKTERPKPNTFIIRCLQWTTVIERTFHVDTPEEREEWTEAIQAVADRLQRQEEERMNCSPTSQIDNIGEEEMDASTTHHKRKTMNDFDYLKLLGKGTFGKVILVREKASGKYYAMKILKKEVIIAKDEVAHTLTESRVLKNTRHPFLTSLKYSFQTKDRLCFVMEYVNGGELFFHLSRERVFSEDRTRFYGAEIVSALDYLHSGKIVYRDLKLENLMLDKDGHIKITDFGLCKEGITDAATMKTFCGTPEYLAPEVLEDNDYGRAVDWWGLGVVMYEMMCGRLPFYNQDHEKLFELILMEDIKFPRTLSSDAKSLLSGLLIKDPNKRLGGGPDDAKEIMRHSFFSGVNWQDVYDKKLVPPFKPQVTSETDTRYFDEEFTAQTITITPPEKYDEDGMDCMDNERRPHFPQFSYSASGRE
Procedure, shortened: (§1)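 Western blot in AGS cells treated with DMSO or compound at 2 or 10 μM for 2 or 6 h. Phospho-GSK3β was probed with β-actin as loading control and blots were quantified. Three independent experiments were run, with Student's two-tailed t test against control.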

[10] = target: T4, Serine/threonine-protein kinase AKT (Homo sapiens); test: Inhibition of AKT in human AGS cells assessed as inhibition of GSK3beta phosphorylation up to 10 uM by immunoblot analysis; type: cell-based; conditions: dose microM <=10, time 2-6 hrs, TDE = time-dependent effect; procedure, shortened: as §1

T1 sequence (P31749 whole entry): as the sequence (P31749 whole entry, looked up) above

SMILES | inhibition [2] [%] | IC50 [3] [nM] | also measured
COc1ccc(Cn2ccc3ccc(C(=O)NO)cc32)cc1 |  |  | Activity [1]: inactive
CC(C)C[C@@H](NC(=O)NC1CCN(c2ncnc3[nH]ccc23)CC1)C(=O)NO | 4 | 710 | 
NC1(C(=O)N[C@H](Cc2c[nH]c3ccccc23)C(=O)NO)CCN(c2ncnc3[nH]ccc23)CC1 | 3 | 4160 | 
O=C(NO)[C@H](NC(=O)N1CCN(c2ncnc3[nH]ccc23)CC1)c1ccccc1 |  | 1040 | 
CC(C)C[C@H](NC(=O)C1(N)CCN(c2ncnc3[nH]ccc23)CC1)C(=O)NO | 7 | 32400 | 
CC(C)[C@H](NC(=O)C1(N)CCN(c2ncnc3[nH]ccc23)CC1)C(=O)NO | 5 | 140000 | 
NC1(C(=O)N[C@@H](C(=O)NO)c2ccccc2)CCN(c2ncnc3[nH]ccc23)CC1 | 60 | 960 | IC50 [4]: 30700 nM; IC50 [5]: 20300 nM; IC50 [6]: 24800 nM; IC50 [7]: 121 nM; Activity [1]: Active
O=C(N[C@H](Cc1ccccc1)C(=O)NO)C1CCN(c2ncnc3[nH]ccc23)CC1 | 7 | 710 | 
CC(C)C[C@@H](NC(=O)C1CCN(c2ncnc3[nH]ccc23)CC1)C(=O)NO | 2 | 50 | Ratio IC50 [8]: 70
NC1(C(=O)N[C@H](Cc2ccccc2)C(=O)NO)CCN(c2ncnc3[nH]ccc23)CC1 | 21 | 670 | 
CC(C)[C@@H](NC(=O)C1(N)CCN(c2ncnc3[nH]ccc23)CC1)C(=O)NO | 6 | 470 | 
NC1(C(=O)N[C@@H](CCO)c2ccc(Cl)cc2)CCN(c2nc[nH]c3nccc2-3)CC1 [CAPIVASERTIB] |  |  | IC50 [4]: 9600 nM; IC50 [5]: 2700 nM; IC50 [6]: 4200 nM; Activity [1]: inactive
O=C(NC1CCN(c2ncnc3[nH]ccc23)CC1)N[C@H](Cc1ccccc1)C(=O)NO | 7 | 900 | 
CC(C)C[C@H](NC(=O)[C@@H](O)[C@H](N)Cc1ccccc1)C(=O)O [UBENIMEX] |  |  | IC50 [4]: > 200000 nM; IC50 [5]: > 200000 nM; IC50 [6]: > 200000 nM; Activity [1]: Active
CC(C)C[C@@H](NC(=O)C1(N)CCN(c2ncnc3[nH]ccc23)CC1)C(=O)NO | 43 | 210 | IC50 [4]: 52400 nM; IC50 [5]: 27400 nM; IC50 [6]: 32700 nM; inhibition [9]: Dose-Dependent Effect; IC50 [7]: 270 nM; inhibition [10]: Tde; Activity [1]: Active
CC(C)C[C@@H](NC(=O)N1CCN(c2ncnc3[nH]ccc23)CC1)C(=O)NO | 29 | 210 | 
NC1(C(=O)N[C@H](C(=O)NO)c2ccccc2)CCN(c2ncnc3[nH]ccc23)CC1 | 35 | 1490 | 
NC1(C(=O)N[C@@H](Cc2ccccc2)C(=O)NO)CCN(c2ncnc3[nH]ccc23)CC1 | 2 | 159000 | 
O=C(NO)[C@@H](Cc1ccccc1)NC(=O)N1CCN(c2ncnc3[nH]ccc23)CC1 | 11 | 260 | 
O=C(N[C@@H](C(=O)NO)c1ccccc1)C1CCN(c2ncnc3[nH]ccc23)CC1 |  | 390 | 
NC1(C(=O)N[C@@H](Cc2c[nH]c3ccccc23)C(=O)NO)CCN(c2ncnc3[nH]ccc23)CC1 | 5 | 127000 | 
O=C(NC1CCN(c2ncnc3[nH]ccc23)CC1)N[C@@H](C(=O)NO)c1ccccc1 |  | 5400 | 

— ChEMBL document CHEMBL4831560, “Design, Synthesis, and Biological Evaluation of APN and AKT Dual-Target Inhibitors” (ACS Med Chem Lett, 2021)
